Screen size: about 60,000 compounds; about 60 (0.1%) were called active.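 The calls were made as follows: active = activation above the screen-wide mean plus 3 SD (cut at about 4.5% in these data, passing the limit was not always enough); inactive = the rest, inconclusive results apart.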 For the sample, actives were picked, then their nearest neighbours and some compounds at random.
Molecular target: Sphingosine 1-phosphate receptor 3 (Homo sapiens) (UniProt Q99500)
Assay: human S1P3 receptor agonists, primary screen, cell-based, primary and confirmation, NFAT-BLA reporter (AID 373)
Details: S1P3 NFAT-BLA reporter cells, agonism, FRET ratio, at 4.5 µM, stronger effect = higher value, relative to 1 µM S1P, basal subtracted
How it was run: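 Benchmarks: high control 1 µM S1P / System: stable CHO line with human S1P3, Gα16, NFAT-BLA reporter / Dosing: single compound concentration, 4.5 µM final / Timing: 4 h compound at 37 °C, 2 h substrate at RT / Measured by: FRET β-lactamase substrate fluorescence, excitation 405 nm, 460/535 nm emission ratio, background-subtracted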

Chain of Sphingosine 1-phosphate receptor 3 (Homo sapiens) (Q99500 whole entry, looked up): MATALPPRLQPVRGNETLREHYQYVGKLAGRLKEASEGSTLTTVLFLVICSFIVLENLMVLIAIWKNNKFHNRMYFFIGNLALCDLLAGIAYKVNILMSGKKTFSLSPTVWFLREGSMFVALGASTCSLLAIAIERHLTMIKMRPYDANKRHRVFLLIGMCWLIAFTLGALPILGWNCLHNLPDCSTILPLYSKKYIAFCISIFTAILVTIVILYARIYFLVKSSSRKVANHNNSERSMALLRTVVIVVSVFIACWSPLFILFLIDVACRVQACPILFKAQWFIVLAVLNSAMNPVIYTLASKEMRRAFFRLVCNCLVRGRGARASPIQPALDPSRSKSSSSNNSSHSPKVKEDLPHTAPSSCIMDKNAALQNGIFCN

activation, inactive:
CCOc1ccc(CNC(=O)C2CC(=O)N(C3CCCC3)C2)cc1OC (configuration not stated) 0.9%, O=C1CCC(Cc2ccccc2)N1 (configuration not stated) 0.3%, CCCCOc1ccc(-c2nnc(-c3ccco3)o2)cc1 -0.5%, COC(=O)N1CN(C(=O)OC)CN(C(=O)OC)C1 -0.2%, COC(=O)CN(c1nc(C)c(Cl)c(OC)n1)S(=O)(=O)c1ccc(C)cc1 -1.1%, O=C(O)c1ccc(NS(=O)(=O)c2cccc3nsnc23)cc1 -0.5%, Cn1c(=O)[nH]c(=O)c2c1nc(Br)n2CCCCSc1nc2ccccc2o1 -1.6%, O=C(NCCN1CCOCC1)c1ccc2c(c1)ncn2C1CCCC1 -0.2%, COc1cccc(OCC(=O)Nc2ccccc2C(N)=O)c1 -1.1%, CCOC(=O)N1CCN(C(=O)c2cc3c(-c4ccc(Cl)cc4)nn(C)c3s2)CC1 -1.5%, Cc1cc(C)c2nc(SCCC#N)nc(C)c2c1 -0.8%, c1cc(-c2nn[nH]n2)ccc1CN1CCCCC1 -0.2%, N#CC(C(N)=O)=C1CCC2(CC1)OCCCCO2 -0.6%, CC(CNC(=O)c1ccc(Br)o1)NC(=O)c1ccc(Br)o1 (configuration not stated) -0.8%, Cc1ccc(OCC(=O)Nc2ccc(-c3nc4ncccc4o3)cc2)cc1 0.4%, O=c1c2ccccc2[nH]c(=S)n1CCN1CCC(=C(c2ccc(F)cc2)c2ccc(F)cc2)CC1 -2.2%, Cc1cc(NC(=O)CCC(=O)N(c2ccccc2)C(C(=O)NC2CCCC2)c2ccncc2)no1 (configuration not stated) -0.2%, O=C(OCCO)c1cc(Cl)c(C(=O)OCCO)cc1Cl -1.2%, Cc1cccc(NC(=O)C2CCN(S(=O)(=O)c3cccc4cccnc34)CC2)c1 -0.2%, CN(C)c1ccnc2sc3c(=O)n(Cc4ccccc4)cnc3c12 -1.9%, CCN1C(=O)/C(=C2\SC(N3CCCCC3)=NC2=O)c2ccccc21 -0.5%, COc1ccc2c(c1OC)C(=O)OC2c1c(O)nc(SC)n(-c2ccccc2)c1=O (configuration not stated) -2.9%, CCc1nnc(NC(=O)c2cccs2)s1 0.7%, COc1ccc(C(=O)N(CCN2CCOCC2)CC(=O)NC2CCCC2)cc1OC 0.6%, CCn1c(=O)cc(O)c2ccccc21 0.7%, CCOC(=O)C1=C(C)N=c2s/c(=C\C(=O)OC)c(=O)n2C1c1ccc(OC)cc1 (configuration not stated) -0.8%, O=C(CCc1ccccc1)Nc1cccc(-c2nnc(-c3ccco3)o2)c1 -0.9%, CCc1cc(=O)oc2cc(C)cc(OC(C)C(=O)O)c12 (configuration not stated) -0.4%, COc1ccc(Cn2nnc3c(=O)[nH]c(C4CCN(C(=O)c5ccccc5Cl)CC4)nc32)cc1 -0.1%, COc1ccc(N2C(=O)C3CCCN3C2c2cccc(OC)c2)cc1 (configuration not stated) -0.5%, Cc1ccc(C(=O)Nc2nnc(-c3cccs3)s2)cc1C -0.6%, COc1ccccc1NC(=O)CN1CCN(S(=O)(=O)c2ccc(Br)cc2)CC1 -0.8%, Cc1ccc(C(C(=O)NCc2ccco2)N(CC2CCCO2)C(=O)Cn2nnc3ccccc32)cc1 (configuration not stated) -0.7%, CC1CCN(Cc2nc3c(c(=O)n(C)c(=O)n3C)n2Cc2cccc3ccccc23)CC1 -0.5%, COC(=O)Cn1c(=NC(=O)CSCC(=O)Nc2cc(C)on2)sc2ccccc21 -0.5%, COC(=O)c1c(-c2ccc(C)cc2)csc1N -0.4%, CCOC(=O)N1CCN(CC(=O)c2ccc3c(c2)CCN3)CC1 0%, CC(C)(C)c1ccc(NC(=O)NCc2ccco2)cc1 -0.2%, CC(=O)CCS(=O)(=O)c1ccc(C)c(C)c1 -3%, COC(=O)c1ccc(CSc2nncn2C)cc1 -1.1%, CCn1cc(C(=O)NCC2CCCO2)c(=O)c2cc(S(=O)(=O)N3CCCCC3)ccc21 (configuration not stated) -0.3%, O=c1oc2c(CN3CCCCC3)c(O)ccc2c2c1CCCCC2 -1%

— PubChem BioAssay AID373 (The Scripps Research Institute Molecular Screening Center, 2006)
